Assay [1] relates to Mus musculus. Nature of the assay: Antiinflammatory activity in PGE2-induced paw edema in Balb/c mouse assessed as inhibition of paw edema at 100 mg/kg, ip administered 1 hr prior to PGE2 challenge and measured after 4 hrs relative to control. The format is functional. The note with it: time 5 hrs. In short, it runs like this:
(§1)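 BALB/c mice of either sex (30–35 g), 8 per group, dosed i.p. with 10% DMSO, reference drug or compound (100 mg/kg). After 1 h, subplantar irritant: PGE2 0.01 µg/ml, bradykinin 20 µg/ml, histamine 0.1 ml of 1 mg/ml, or leukotriene 10 µg/ml.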

Assay [2] can be described thus: Antiinflammatory activity assessed as inhibition of heat-induced albumin denaturation preincubated for 20 mins followed by heating at 51 degC and measured after 3 mins by UV-vis spectrophotometric method.
Assay [3] deals with Mus musculus. The assay can be described thus: Antiinflammatory activity in PGE2-induced paw edema in Balb/c mouse assessed as inhibition of paw edema at 100 mg/kg, ip administered 1 hr prior to PGE2 challenge and measured after 1 hr relative to control. The note with it: time 2 hrs. It is filed as functional. In short, it runs like this: as §1
The test system of assay [4] is Mus musculus. The assay can be described thus: Antiinflammatory activity in leukotriene-induced paw edema in Balb/c mouse assessed as inhibition of paw edema at 100 mg/kg, ip administered 1 hr prior to leukotriene challenge and measured after 3 hrs relative to control. The note with it: time 4 hrs. The format is functional. In short, it runs like this: as §1
Assay [5] concerns Mus musculus. Nature of the assay: Antiinflammatory activity in histamine-induced paw edema in Balb/c mouse assessed as inhibition of paw edema at 100 mg/kg, ip administered 1 hr prior to histamine challenge and measured after 5 hrs. It is filed as functional, organism-based. The note with it: time 6.0 hrs. The gist of the method:
as §1

Assay [6] has as its system Mus musculus. The assay can be described thus: Antiinflammatory activity in histamine-induced paw edema in Balb/c mouse assessed as inhibition of paw edema at 100 mg/kg, ip administered 1 hr prior to histamine challenge and measured after 1 hr relative to control. The format is functional. The note with it: time 2 hrs. In short, it runs like this:
as §1

Activity calls are given as the source filed them. The calls are words filed in the database; no cut-off is given here.

What is called inhibition in vivo is the change of the read-out against control, counted positive when it falls. As a reminder, the IC50 is the concentration needed to halve the response being measured. In the case of `O=C1CCCCC1C1CC(=O)N(Cc2ccccc2)C1=O` (stereo unspecified), the inhibition in vivo at 100 mg/kg in the assay on Mus musculus [1] amounted to 64.6%; in the assay with Mus musculus [3] it was 50.5%. Moreover, the IC50 in assay [2] worked out at 24.5 µM.

`Cc1ccc(C(=O)CC2CC(=O)N(c3ccc(S(N)(=O)=O)cc3)C2=O)cc1` (stereo unspecified): the figures for the inhibition in vivo at 100 mg/kg in the assay on Mus musculus [4] and in the assay with Mus musculus [6] were 74.4% and 32.4%, respectively. Further, in the assay on Mus musculus [5], the inhibition result is “Active”.

For the origin of these results see ChEMBL document CHEMBL4715833, “Design, synthesis, in-vitro, in-vivo and in-silico studies of pyrrolidine-2,5-dione derivatives as multitarget anti-inflammatory agents” (Eur J Med Chem, 2020).
